# Experimental data from ChEMBL document CHEMBL1641478, “Structural and biochemical study on the inhibitory activity of derivatives of 5-nitro-furan-2-carboxylic acid for RNase H function of HIV-1 reverse transcriptase” (Bioorg Med Chem, 2011).
# Columns and labels:
# [1] = (§1) Cytotoxicity against human MT4 cells after 3 days by MTT assay; format: cell-based; details: MT4 cells
# Procedure, shortened: (§2)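 Cells in RPMI-1640 with 10% FBS: MT-4 seeded at 4 × 10⁵/mL, 293T at 2 × 10⁵/mL. Compound final concentrations 100, 50, 25 and 12.5 µM, 1% DMSO final, plus an untreated control. Incubated 3 days at 37 °C in 5% CO₂. MTT added for 1 h, then solubilized overnight at 4 °C and read at OD570/690. CC50 derived only when viability fell below 50% at 100 µM.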
# [2] = target: Human immunodeficiency virus type 1 reverse transcriptase (Human immunodeficiency virus 1, UniProt Q72547); experiment: Inhibition RNase H activity of HIV1 reverse transcriptase expressed in Escherichia coli stain BL21(DE3)pLysS
# Procedure, shortened: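 His-tagged p66/p51 RT expressed in E. coli BL21(DE3)pLysS with 1 mM IPTG for 3 h. Substrate: 18-mer RNA labelled with 3′-FAM, annealed to complementary DNA carrying a 5′-BHQ quencher. Reaction used 100 ng RT at 37 °C, with cleavage followed in real time by fluorescence at 488 nm every 150 s. IC50 taken as the concentration halving the cleavage rate relative to control.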
# [3] = Cytotoxicity against human 293T cells after 3 days by MTT assay; format: cell-based, HEK-293T; details: for CC50 at 72 h: 293T cells; for CC50: hek-293t, 72 h; procedure, shortened: as §2
# [4] = test system: MT4; experiment: as §1; format: cell-based; details: mt4, 72 h; procedure, shortened: as §2
Structure (SMILES),CC50 at 72 h [1] [µM],IC50 [2] [µM],CC50 at 72 h [3] [µM],CC50 [4],CC50 [3]
CC(C)(C)N(Cc1ccc(F)cc1)C(=O)COC(=O)c1ccc([N+](=O)[O-])o1,> 100,8.5,> 100,,
CC(C)(C)NC(=O)COC(=O)c1ccc([N+](=O)[O-])s1,> 100,2.8,> 100,,
CC(C)(C)C(=O)COC(=O)c1ccc([N+](=O)[O-])s1,,5.7,,,
CC(C)(C)N(Cc1cccc([N+](=O)[O-])c1)C(=O)COC(=O)c1ccc([N+](=O)[O-])o1,> 100,9.8,78,,
CC(C)(C)NC(=O)COC(=O)c1ccc(Br)o1,,> 50,,,
CCC(C)(C)NC(=O)COC(=O)c1ccc([N+](=O)[O-])o1,> 100,5.8,> 100,,
CC(C)(C)N(Cc1ccccc1)C(=O)COC(=O)c1ccc([N+](=O)[O-])o1,> 100,0.9,> 100,,
CC(C)(C)N(Cc1ccccc1)C(=O)COC(=O)c1ccco1,,> 50,,,
CCOC(=O)[C@H](CC(C)C)NC(=O)c1ccc([N+](=O)[O-])o1,,> 50,,,
CCOC(=O)[C@H](Cc1ccccc1)NC(=O)c1ccc([N+](=O)[O-])o1,,> 50,,,
CCOC(=O)[C@H](Cc1ccc(O)cc1)NC(=O)c1ccc([N+](=O)[O-])o1,,> 50,,,
CC(C)(C)NC(=O)COC(=O)c1ccc(C(=O)c2ccccc2)o1,,> 50,,,
CC(=O)COC(=O)c1ccc([N+](=O)[O-])o1,> 100,7.1,> 100,,
CC(C)(Cc1ccccc1)NC(=O)COC(=O)c1ccc([N+](=O)[O-])o1,> 100,4.3,> 100,,
CC(=O)Oc1ccccc1CN(C(=O)COC(=O)c1ccc([N+](=O)[O-])o1)C(C)(C)C,> 100,12.8,> 100,,
CC(C)(C)C(=O)COC(=O)c1ccc([N+](=O)[O-])o1,> 100,21.9,> 100,,
O=C(COC(=O)c1ccc([N+](=O)[O-])o1)NCC1CCCO1 (stereo not given),> 100,4.2,> 100,,
CC(C)OC(=O)COC(=O)c1ccc([N+](=O)[O-])o1,> 100,13.2,> 100,,
O=C(COC(=O)c1ccc([N+](=O)[O-])o1)NC1Cc2ccccc2C1,> 100,5.5,> 100,,
CCC(C)(C)N(Cc1cccc([N+](=O)[O-])c1)C(=O)COC(=O)c1ccc([N+](=O)[O-])s1,,25.8,,,
CCC(C)(C)NC(=O)COC(=O)c1ccc([N+](=O)[O-])s1,,5.8,,,
COC(=O)CNC(=O)c1ccc([N+](=O)[O-])o1,,> 50,,,
O=C(OCC(=O)N(Cc1ccc(O)cc1)CC1CCCO1)c1ccc([N+](=O)[O-])o1 (stereo not given),> 100,5,> 100,,
O=C(COC(=O)c1ccc([N+](=O)[O-])o1)NC1CCCc2ccccc21 (stereo not given),> 100,4.3,> 100,,
CC(=O)COC(=O)c1ccc([N+](=O)[O-])s1,,9.5,,,
CCC(C)(C)N(Cc1ccc([N+](=O)[O-])cc1)C(=O)COC(=O)c1ccc([N+](=O)[O-])s1,,33.5,,,
CC(C)(C)NC(=O)COC(=O)c1ccc([N+](=O)[O-])o1,> 100,18,> 100,,

Structure (SMILES),CC50 at 72 h [1] [µM],IC50 [2] [µM],CC50 at 72 h [3] [µM],CC50 [4],CC50 [3]
CN(OC(=O)c1ccc([N+](=O)[O-])o1)C(=O)c1ccc([N+](=O)[O-])o1,86,2.7,> 100,,
CC(C)(C)N(CCC(=O)c1ccccc1)C(=O)COC(=O)c1ccc([N+](=O)[O-])o1,,> 50,,Not Active,Not Active
CC(C)(C)NC(=O)COC(=O)c1ccno1,,> 50,,,
O=C(OCCc1ccc([N+](=O)[O-])cc1)c1ccc([N+](=O)[O-])o1,28,2.1,36,,
COc1ccc(CN(C(=O)COC(=O)c2ccc([N+](=O)[O-])o2)C(C)(C)C)cc1,> 100,7.5,> 100,,
CC(C)(C)N(Cc1ccc(C(F)(F)F)cc1)C(=O)COC(=O)c1ccc([N+](=O)[O-])o1,71,8,36,,
O=C(COC(=O)c1ccc([N+](=O)[O-])o1)NC1CCc2ccccc21 (stereo not given),> 100,6.1,> 100,,
CC(C)(C)NC(=O)COC(=O)c1ccccc1[N+](=O)[O-],,> 50,,,
CC(C)(C)N(CCCc1ccccc1)C(=O)COC(=O)c1ccc([N+](=O)[O-])o1,,> 50,,Not Active,Not Active
CC(C)(C)N(Cc1c(F)c(F)c(F)c(F)c1F)C(=O)COC(=O)c1ccc([N+](=O)[O-])o1,> 100,6.8,83,,
CC(C)(C)N(Cc1cccc(C(F)(F)F)c1)C(=O)COC(=O)c1ccc([N+](=O)[O-])o1,> 100,8.5,68,,
CC(C)(C)N(Cc1ccc(OCc2ccccc2)cc1)C(=O)COC(=O)c1ccc([N+](=O)[O-])o1,,> 50,,Not Active,Not Active
CC(C)(C)N(Cc1ccccc1)C(=O)COC(=O)c1cc([N+](=O)[O-])cc([N+](=O)[O-])c1,,> 50,,,
CCOC(=O)[C@H](C)NC(=O)c1ccc([N+](=O)[O-])o1,,> 50,,,
CC(=O)Oc1ccc(CN(C(=O)COC(=O)c2ccc([N+](=O)[O-])o2)C(C)(C)C)cc1,> 100,8.7,> 100,,
CC(C)(C)NC(=O)COC(=O)c1ccc(-c2ccc([N+](=O)[O-])cc2)o1,,> 50,,,
CC(C)(NC(=O)COC(=O)c1ccc([N+](=O)[O-])o1)c1ccccc1,> 100,8.2,> 100,,
CC(C)(C)NC(=O)COC(=O)c1ccc(-c2ccccc2[N+](=O)[O-])o1,,> 50,,,
CC(C)(C)NC(=O)COC(=O)c1ccc(-c2cccc([N+](=O)[O-])c2)o1,,> 50,,,
CCOC(=O)[C@@H](NC(=O)c1ccc([N+](=O)[O-])o1)c1ccccc1,,> 50,,,
CC(C)(C)N(Cc1ccccc1C(F)(F)F)C(=O)COC(=O)c1ccc([N+](=O)[O-])o1,95,9,65,,
CC(C)(C)NC(=O)COC(=O)c1ccc([N+](=O)[O-])cc1,,> 50,,,
CC(C)(C)N(Cc1ccc([N+](=O)[O-])cc1)C(=O)COC(=O)c1ccc([N+](=O)[O-])o1,> 100,6.9,> 100,,
O=C(OCC(=O)N(Cc1ccccc1)CC1CCCO1)c1ccc([N+](=O)[O-])o1 (stereo not given),> 100,7.7,> 100,,
CC(C)(C)NC(=O)COC(=O)c1cccc([N+](=O)[O-])c1,,> 50,,,
CC(C)(C)N(CCc1ccccc1)C(=O)COC(=O)c1ccc([N+](=O)[O-])o1,> 100,14.2,67,,
